Screening results (PubChem BioAssay)
TAAR1 ag – human TAAR1 agonism; CHO RD-HGA16 TAAR1, Fluo-8 calcium fluorescence; vehicle wells 0%, saturating PEA agonist 100%; Q96RJ0; AID 624467; 0.99% of 360,000 active; activation, % at 3 µM;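 active = activation above the mean activation of all test compounds in the run plus 3 SD, cut at about 38% in these data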
Target sequence (Q96RJ0 whole entry, looked up): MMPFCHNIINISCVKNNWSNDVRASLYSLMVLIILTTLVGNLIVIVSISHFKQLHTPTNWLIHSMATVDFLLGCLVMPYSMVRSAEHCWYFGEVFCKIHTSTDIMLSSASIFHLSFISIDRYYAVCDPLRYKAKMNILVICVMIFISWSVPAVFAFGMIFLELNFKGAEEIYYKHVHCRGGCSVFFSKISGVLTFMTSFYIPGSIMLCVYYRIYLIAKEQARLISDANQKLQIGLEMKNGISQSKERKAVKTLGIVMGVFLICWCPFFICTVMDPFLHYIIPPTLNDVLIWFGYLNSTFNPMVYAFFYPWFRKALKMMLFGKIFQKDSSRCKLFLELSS
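Benchmarks: low control DMSO, high control PEA (EC100); System: CHO RD-HGA16 cells carrying human TAAR1 plus Gα16; Detection: Fluo-8 fluorescence, 5 s baseline then 140 s kinetic read; Schedule: 17-24 h plating, Fluo-8 75 min 37 °C, 30 min RT; Read-out basis: % activation from peak over basal fluorescence ratio, DMSO-to-PEA scaled.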
OX1R antag-1 – antagonists of human orexin 1 receptor (OX1R) | OX1R-expressing cells, FRET antagonist read-out | inhibition, % at 6.6 µM | 1.8% of 330,000 active | AID 485270; in the data active = inhibition mostly above about 38%, no sharp cut-off; inactive = mostly below about 40%
OX1R antag-2 – antagonists of human orexin 1 receptor. AID 434989. inhibition, % at 5 µM. O43613. 0.43% of 330,000 active. CHO/OX1R cells, Fluo-8 calcium fluorescence, orexin A;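 active = inhibition above its plate's threshold, mean inhibition of all tested compounds on the plate plus 3 SD, cut at about 37% in these data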
GPR7 antag – human neuropeptides B/W receptor 1 antagonism; P48145; GPR7-expressing cells, fluorescence antagonist assay; inhibition, % at 4.4 µM; 1.1% of 290,000 active; AID 1861; in the data active = inhibition above about 16%, passing the limit was not always enough;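 note: cells stimulated with the agonist NPW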
Target sequence (P48145 whole entry, looked up): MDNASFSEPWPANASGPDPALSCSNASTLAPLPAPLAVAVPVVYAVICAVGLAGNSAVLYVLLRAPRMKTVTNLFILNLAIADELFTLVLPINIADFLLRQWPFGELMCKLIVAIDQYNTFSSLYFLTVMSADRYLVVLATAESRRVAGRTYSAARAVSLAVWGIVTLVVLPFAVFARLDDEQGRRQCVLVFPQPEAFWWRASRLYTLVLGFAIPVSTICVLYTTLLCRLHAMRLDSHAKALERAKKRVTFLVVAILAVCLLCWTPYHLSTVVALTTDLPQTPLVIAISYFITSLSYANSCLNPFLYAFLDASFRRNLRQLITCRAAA
TAAR1 antagonist – human TAAR1 antagonism; Q96RJ0; CHO RD-HGA16 TAAR1, Fluo-8 calcium fluorescence, antagonist; inhibition, % at 3 µM; 1.5% of 360,000 active; AID 624466;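 active = inhibition above a per-plate cutoff, the mean inhibition of test compounds on that plate plus 3 SD, cut at about 49% in these data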
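Material: CHO RD-HGA16 cells bearing hTAAR1; compound dosing: one-point dosing, 3 µM nominal final; schedule: dye loading 75 min at 37 °C, then 30 min room temperature; measured by: calcium fluorescence with Fluo-8; control set: vehicle and agonist controls; replication: n of 1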
CHO parental Ca – counter-screen: ATP calcium response change in parental CHO cells; parental CHO-K1, ATP-induced calcium, Fluo-8 fluorescence; inhibition, % at 5.6 µM; 0.63% of 330,000 active; AID 463079;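 active = inhibition above that plate's mean sample inhibition plus 3 SD, cut at about 26% in these data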
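Material – parental CHO cells · Reagent – ATP stimulus · Compound – single nominal dose of 5.6 µM per compound · Detection – Fluo-8 fluorescence · Read-out basis – percent inhibition of calcium signal · Controls – ATP-challenged DMSO wells low, unchallenged DMSO wells high · Repeats – no replicates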
TAAR1 ag conf – confirmation of human TAAR1 agonists. shares compounds with TAAR1 ag. 82% of 2,400 active. activation, % at 3 µM. CHO RD-HGA16 TAAR1, Fluo-8 calcium fluorescence; scaled: DMSO 0%, maximal phenethylamine 100%;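 active = activation above a cutoff set at the run's mean compound activation plus 3 SD, cut at about 39% in these data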
Ga16 ag counter – nonselective agonist in parental cells, TAAR1 agonist counter-screen | AID 651787 | 50% of 2,400 active | activation, % at 3 µM | shares compounds with TAAR1 ag | CHO-Ga16 parental, Fluo-8 calcium fluorescence; normalized to maximal ATP response, DMSO zero;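 active = activation above the run cutoff, the mean activation over all tested wells plus 3 SD, cut at about 12% in these data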
TAAR1 desens – human TAAR1 agonist that also desensitizes the receptor; shares compounds with TAAR1 ag; CHO RD-HGA16 hTAAR1, Fluo-8 calcium, beta-PEA response inhibition; inhibition, % at 3 µM; 46% of 2,400 active;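 active = inhibition above the run cutoff, the mean inhibition of all test compounds plus 3 SD, cut at about 49% in these data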;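 note: beta-PEA stimulus applied at its EC80; loss of beta-PEA calcium signal after compound pretreatment read as receptor desensitization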
Ga16 antag count – counter-screen for TAAR1 agonists: nonselective Ga16 antagonists; shares compounds with TAAR1 ag; CHO-Ga16 ATP-induced calcium, Fluo-8 fluorescence; inhibition, % at 3 µM; 39% of 2,400 active; AID 651952;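 active = inhibition above the plate's mean compound inhibition plus 3 SD, computed per plate, cut at about 22% in these data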
Of the large screens only hits and unclear results are named; the others gave an inactive call (follow-up assays come after a bar, where shown). Compounds with a hit are over-represented: about 4.5% of the library has one in this group of screens.

O=C(Nc1cccc2c1CCCC2)c1cc(C2CCCCN2C(=O)OCCF)on1 (stereo not drawn)	none (no result: OX1R antag-1, OX1R antag-2, GPR7 antag, CHO parental Ca)
C[C@@H]1CN([C@H](C)CO)C(=O)c2cc(NC(=O)Nc3ccc(C(F)(F)F)cc3)ccc2O[C@H]1CN(C)Cc1ccc(Cl)c(Cl)c1	none (no result: GPR7 antag)
CCOC(=O)C1(C)CCCN1C(=O)c1sccc1C (stereo not drawn)	none (no result: OX1R antag-1, OX1R antag-2, GPR7 antag, CHO parental Ca)
Cc1nn(C)c(NC(=O)c2ccccc2Cl)c1Cl	none
CCCCNS(=O)(=O)c1ccc2nc(SCC(=O)N3CC(C)OC(C)C3)[nH]c2c1 (stereo not drawn)	none
COc1ccc(C(=O)NNC(=S)NC(=O)c2cccc([N+](=O)[O-])c2)cc1	TAAR1 ag 66 (no result: GPR7 antag) | TAAR1 ag conf 88 | Ga16 ag counter 64 | TAAR1 desens inactive | Ga16 antag count 26
COc1ccc(N2CCN(C3CC(=O)N(Cc4ccccc4)C3=O)CC2)cc1 (stereo not drawn)	none
CC(=O)Nc1ccc2c(c1)Cc1cc(N3C(=O)C=CC3=O)ccc1-2	TAAR1 ag 59, TAAR1 antagonist 52 (no result: OX1R antag-1, OX1R antag-2, GPR7 antag, CHO parental Ca) | TAAR1 ag conf inactive | Ga16 ag counter 29 | TAAR1 desens inactive | Ga16 antag count 54
Cc1ccccc1CS(=O)(=O)Cc1ccc(C(=O)NCCc2ccccc2)o1	TAAR1 ag 72 | TAAR1 ag conf 48 | Ga16 ag counter inactive | TAAR1 desens inactive | Ga16 antag count 22
O=C(O)C1C2C=CC(C2)C1C(=O)NCCc1cccc(Cl)c1 (stereo not drawn)	none (no result: TAAR1 ag, TAAR1 antagonist) | Ga16 ag counter inactive | Ga16 antag count inactive
Cc1oc(=O)c(NC(=O)c2cccc(Cl)c2)cc1C(=O)c1ccccc1	TAAR1 ag 55 | TAAR1 ag conf inactive | Ga16 ag counter inactive | TAAR1 desens inactive | Ga16 antag count 31
CCN(CC(=O)Nc1ccc(C(=O)Nc2ccc(OC)cc2)cc1)Cc1nc2ccccc2c(=O)[nH]1	none
COc1cc(-c2cc(C(=O)Nc3ccc(S(N)(=O)=O)cc3)c3ccccc3n2)cc(OC)c1OC	none
CCOC(=O)c1ccc(NC(=S)N2CCSC2c2ccc(OC)cc2)cc1 (stereo not drawn)	TAAR1 ag 92.6, TAAR1 antagonist 72.4 | TAAR1 ag conf 82.8 | Ga16 ag counter 37.5 | TAAR1 desens 67.4 | Ga16 antag count 43.6
COc1ccc(C(=O)CC(=O)C(=O)NCCc2cccc(C)c2)cc1	TAAR1 ag 84, TAAR1 antagonist 80 | TAAR1 ag conf 94 | Ga16 ag counter inactive | TAAR1 desens 84 | Ga16 antag count inactive
O=C(Nc1nnc([C@@H]2C[C@H](O)[C@@H](CO)O2)s1)c1ccccc1Cl	none (no result: OX1R antag-1, OX1R antag-2, GPR7 antag, CHO parental Ca)
OC[C@@H]1CN(CCc2ccccc2)C[C@H](n2cnc3c(NCc4ccc(F)cc4)ncnc32)O1	TAAR1 ag 66.0 (no result: OX1R antag-1, OX1R antag-2, GPR7 antag, CHO parental Ca) | TAAR1 ag conf 75.3 | Ga16 ag counter inactive | TAAR1 desens inactive | Ga16 antag count inactive
O=C(CCCOc1ccccc1)NCCc1ccccc1	none (no result: TAAR1 ag, TAAR1 antagonist) | Ga16 ag counter inactive | Ga16 antag count inactive
C=CCN1C(=O)/C(=C/C=C2/N(CC)c3ccc(S(=O)(=O)N(C)C)cc3N2CC)SC1=S	TAAR1 ag 107, TAAR1 antagonist 74 | TAAR1 ag conf 90 | Ga16 ag counter 91 | TAAR1 desens 87 | Ga16 antag count 88
Clc1cccc2c3c([nH]c12)CCNC3	TAAR1 ag 59.8 | TAAR1 ag conf 87.0 | Ga16 ag counter inactive | TAAR1 desens 66.0 | Ga16 antag count inactive
Cc1ccccc1-c1csc(C(O)c2ccc(F)c(F)c2)n1 (stereo not drawn)	none (no result: OX1R antag-1, OX1R antag-2, GPR7 antag, CHO parental Ca)
Cc1cc2c(N=NC(=O)C3CC3c3ccccc3)c(O)[nH]c2cc1Br (stereo not drawn)	none
Cc1ccc([C@H]2N[C@]3(CCCN(Cc4ccc(Br)cc4)C3=O)[C@H]3C(=O)N(C)C(=O)[C@@H]23)cc1	none (no result: OX1R antag-1, OX1R antag-2, GPR7 antag, CHO parental Ca)
COc1ccc(CCNc2ccc([N+](=O)[O-])cn2)cc1	none (no result: OX1R antag-1, OX1R antag-2, CHO parental Ca)
CCc1cnc(Nc2nc(C(N)Cc3ccc(F)cc3)cs2)nc1 (stereo not drawn)	none (no result: OX1R antag-1, OX1R antag-2, GPR7 antag, CHO parental Ca)
CN(CCNC(=O)c1ccc(CS(=O)(=O)c2ccc(Br)cc2)o1)CCc1ccccc1	TAAR1 ag 53 | TAAR1 ag conf 51 | Ga16 ag counter inactive | TAAR1 desens inactive | Ga16 antag count inactive
COc1ccc(OC)c(CNn2c(-c3ccccc3F)nc3ccccc3c2=O)c1	none
Cc1ccc(S(=O)(=O)N2C3CC(c4ccccc4)N(S(=O)(=O)c4cccc(Cl)c4)CC3C(=O)C[C@H]2c2ccccc2)cc1 (stereo partly drawn)	none (no result: OX1R antag-1, OX1R antag-2, GPR7 antag, CHO parental Ca)
COc1ccc(CC(N)c2csc(Nc3nccc(C(F)(F)F)n3)n2)cc1 (stereo not drawn)	TAAR1 ag 52 (no result: OX1R antag-1, OX1R antag-2, GPR7 antag, CHO parental Ca) | TAAR1 ag conf 53 | Ga16 ag counter 21 | TAAR1 desens inactive | Ga16 antag count 23
Cn1cc([N+](=O)[O-])c(C(=O)Nc2ccc(C3CCCCC3)cc2)n1	none
CN(CCC#N)S(=O)(=O)c1ccc2[nH]cc(C(=O)NCCc3ccccc3)c(=O)c2c1	TAAR1 ag 54 | TAAR1 ag conf 73 | Ga16 ag counter inactive | TAAR1 desens inactive | Ga16 antag count inactive
COc1ccccc1CC(=O)NCCc1ccccc1	TAAR1 ag 69 | TAAR1 ag conf 85 | Ga16 ag counter inactive | TAAR1 desens 77 | Ga16 antag count inactive
CN1C(=O)c2ccc(N3CCCC3)cc2C1=O	none
CC1CCCN(CCC(=O)c2ccc(Br)cc2)C1 (stereo not drawn)	TAAR1 ag 75 | TAAR1 ag conf 93 | Ga16 ag counter inactive | TAAR1 desens 57 | Ga16 antag count inactive
COc1ccc(C(=O)NC(=S)NNC(=O)c2ccccc2O)cc1	TAAR1 ag 80 | TAAR1 ag conf 57 | Ga16 ag counter 55 | TAAR1 desens inactive | Ga16 antag count 27
COc1cc(C(=O)NC(=S)NNC(=O)[C@H]2C[C@@H]2c2ccccc2)cc(OC)c1OC	TAAR1 ag 74 | TAAR1 ag conf inactive | Ga16 ag counter 43 | TAAR1 desens inactive | Ga16 antag count inactive
O=C(Cn1cccn1)N1CCCC(N2CCN(Cc3ccc4c(c3)OCO4)CC2)C1 (stereo not drawn)	none
